Key:
Type in all cases: functional
HL-60(TB) = assay: Growth inhibition of human HL-60(TB) cells after 48 hrs by sulforhodamine B assay; conditions: HL-60, 48 h
Method in brief: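 NCI 60-cell-line panel. Cells were grown in RPMI1640 with 5% fetal calf serum and 2 mM L-glutamine, seeded at a density suited to each line, and preincubated 24 h. Compounds were tested at a minimum of five concentrations at 10-fold dilutions over a 5-log range, with 48 h continuous exposure. Growth was read by sulforhodamine B protein staining, and GI50 was taken from dose-response curves.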

HOP-92 = assay: Growth inhibition of human HOP92 cells after 48 hrs by sulforhodamine B assay; conditions: HOP-92, 48 h
Method in brief: (§1)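 NCI 60-cell-line panel. Cells are grown in RPMI1640 with 5% fetal calf serum and 2 mM L-glutamine, seeded at a density set by growth characteristics, and preincubated 24 h. Compound is tested at a minimum of five concentrations at 10-fold dilution, with 48 h continuous exposure. Viability is read by sulforhodamine B protein assay. GI50, TGI and LC50 come from dose-response curves.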

NCI-H23 = assay: Growth inhibition of human NCI-H23 cells after 48 hrs by sulforhodamine B assay; conditions: NCI-H23, 48 h; method in brief: as §1
NCI-H322M = assay: Growth inhibition of human NCI-H322M cells after 48 hrs by sulforhodamine B assay; method in brief: as §1
NCI-H460 [1] = assay: Growth inhibition of human NCI-H460 cells after 48 hrs by sulforhodamine B assay; conditions: NCI-H460, 48 h; method in brief: as §1
COLO 205 = assay: Growth inhibition of human COLO205 cells after 48 hrs by sulforhodamine B assay; conditions: COLO 205, 48 h; method in brief: as §1
HCC 2998 = assay: Growth inhibition of human HCC2998 cells after 48 hrs by sulforhodamine B assay; conditions: HCC 2998, 48 h; method in brief: as §1
HCT-116 = assay: Growth inhibition of human HCT116 cells after 48 hrs by sulforhodamine B assay; conditions: HCT-116, 48 h; method in brief: as §1
HT-29 = assay: Growth inhibition of human HT-29 cells after 48 hrs by sulforhodamine B assay; conditions: HT-29, 48 h; method in brief: as §1
KM12 = assay: Growth inhibition of human KM12 cells after 48 hrs by sulforhodamine B assay; conditions: KM12, 48 h; method in brief: as §1
SW-620 = assay: Growth inhibition of human SW620 cells after 48 hrs by sulforhodamine B assay; conditions: SW-620, 48 h
Method in brief: (§2)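 NCI 60-cell-line panel (nine cancer types), with cells grown in RPMI1640 plus 5% fetal calf serum and 2 mM L-glutamine. Cells are seeded at a density that depends on the line and preincubated 24 h. Compounds are then applied at a minimum of five 10-fold dilutions over a 5-log range with 48 h continuous exposure. Viability is read by SRB protein assay, and GI50 is derived from dose-response curves in units of 10^-5 M.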

SF-268 = assay: Growth inhibition of human SF268 cells after 48 hrs by sulforhodamine B assay; conditions: SF-268, 48 h; method in brief: as §1
SF-295 = assay: Growth inhibition of human SF295 cells after 48 hrs by sulforhodamine B assay; conditions: SF-295, 48 h; method in brief: as §1
SNB-19 = assay: Growth inhibition of human SNB19 cells after 48 hrs by sulforhodamine B assay; conditions: SNB-19, 48 h; method in brief: as §2
SNB-75 = assay: Growth inhibition of human SNB75 cells after 48 hrs by sulforhodamine B assay; conditions: SNB-75, 48 h; method in brief: as §2
U-251 = assay: Growth inhibition of human U251 cells after 48 hrs by sulforhodamine B assay; conditions: U-251, 48 h; method in brief: as §2
SK-MEL-5 = assay: Growth inhibition of human SK-MEL-5 cells after 48 hrs by sulforhodamine B assay; conditions: SK-MEL-5, 48 h; method in brief: as §1
UACC-257 = assay: Growth inhibition of human UACC257 cells after 48 hrs by sulforhodamine B assay; conditions: UACC-257, 48 h; method in brief: as §2
UACC-62 = assay: Growth inhibition of human UACC62 cells after 48 hrs by sulforhodamine B assay; conditions: UACC-62, 48 h; method in brief: as §2
IGROV-1 = assay: Growth inhibition of human IGROV1 cells after 48 hrs by sulforhodamine B assay; conditions: IGROV-1, 48 h; method in brief: as §1
OVCAR-4 = assay: Growth inhibition of human OVCAR4 cells after 48 hrs by sulforhodamine B assay; conditions: OVCAR-4, 48 h; method in brief: as §1
OVCAR-5 = assay: Growth inhibition of human OVCAR5 cells after 48 hrs by sulforhodamine B assay; conditions: OVCAR-5, 48 h; method in brief: as §1
SK-OV-3 = assay: Growth inhibition of human SKOV3 cells after 48 hrs by sulforhodamine B assay; conditions: SK-OV-3, 48 h; method in brief: as §1
RXF 393 = assay: Growth inhibition of human RXF393 cells after 48 hrs by sulforhodamine B assay; conditions: RXF 393, 48 h; method in brief: as §1
SN12C = assay: Growth inhibition of human SN12C cells after 48 hrs by sulforhodamine B assay; method in brief: as §1
TK-10 = assay: Growth inhibition of human TK10 cells after 48 hrs by sulforhodamine B assay; conditions: TK-10, 48 h; method in brief: as §2
MCF7 = assay: Antiproliferative activity against human MCF7 cells assessed as cell growth at 100 uM after 48 hrs by alamar blue assay; conditions: MCF7, 48 h, read-out: Activity
Method in brief: (§3)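 NCI three-cell-line primary screen. Cells are seeded and preincubated in microtiter plates. Compound is added at a single 10^-4 M concentration and cultures are incubated 48 h. The end-point is read with alamar blue. Results are given as percent growth relative to untreated control cells.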

NCI-H460 [2] = assay: Antiproliferative activity against human NCI-H460 cells assessed as cell growth at 100 uM after 48 hrs by alamar blue assay; conditions: NCI-H460, 48 h, read-out: Activity; method in brief: as §3
CCRF-CEM = assay: Growth inhibition of human CCRF-CEM cells after 48 hrs by sulforhodamine B assay; method in brief: as §1
[3] = read-out: LC50 (the source's name)

With COc1ccc(/C=N/c2nc3[nH]nc(C)n3c(=O)c2S(=O)(=O)NN2C(=O)C(CN3CCN(C)CC3)SC2c2cccs2)cc1 (centres undefined) the GI50 (HL-60(TB)) was 3.41 µM, the LC50 (HL-60(TB)) was 31.3 µM and the TGI (HL-60(TB)) was 7.04 µM. It also gave a GI50 (HOP-92) of 9.41 µM, an LC50 (HOP-92) greater than 100 µM and a TGI (HOP-92) greater than 100 µM. It also gave a GI50 (NCI-H23) of 1.16 µM, a TGI (NCI-H23) of 9.11 µM and a GI50 (NCI-H322M) of 8.18 µM. For the same molecule, the TGI (NCI-H322M) was greater than 100 µM, the GI50 (NCI-H460 [1]) was 8.2 µM and the TGI (NCI-H460 [1]) was greater than 100 µM. The GI50 (COLO 205) was 5.29 µM, the TGI (COLO 205) was 21 µM and the GI50 (HCC 2998) was 1.34 µM. The LC50 (HCC 2998) was greater than 100 µM, the TGI (HCC 2998) was 16.8 µM and the GI50 (HCT-116) was 1.01 µM. For the same molecule, the LC50 (concentration killing 50% of cells) (HCT-116) was greater than 100 µM, the TGI (HCT-116) was 20 µM and the GI50 (HT-29) was 1.96 µM. For the same molecule, the GI50 (KM12) was 3.02 µM, the GI50 (SW-620) was 1.38 µM and the GI50 (SF-268) was greater than 100 µM. For the same molecule, the TGI (SF-268) was greater than 100 µM, the CC50 (SF-268; [3]) was greater than 100 µM and the GI50 (SF-295) was 1.02 µM. For the same molecule, the LC50 (concentration killing 50% of cells) (SF-295) was greater than 100 µM, the TGI (SF-295) was greater than 100 µM and the GI50 (SNB-19) was 7.14 µM. It also gave a TGI (SNB-19) greater than 100 µM, a GI50 (SNB-75) of 2.01 µM and a TGI (SNB-75) greater than 100 µM. It also gave a GI50 (U-251) of 2.51 µM, an LC50 (U-251) greater than 100 µM and a TGI (U-251) greater than 100 µM. It also gave a GI50 (SK-MEL-5) of 0.72 µM, a TGI (SK-MEL-5) of 7.11 µM and a CC50 (SK-MEL-5; [3]) greater than 100 µM. It also gave a GI50 (UACC-257) of 2.52 µM, an LC50 (UACC-257) greater than 100 µM and a TGI (UACC-257) greater than 100 µM. The GI50 (UACC-62) was 1.47 µM, the TGI (UACC-62) was greater than 100 µM and the CC50 (UACC-62; [3]) was greater than 100 µM. For the same molecule, the GI50 (IGROV-1) was 0.78 µM, the LC50 (IGROV-1) was greater than 100 µM and the TGI (IGROV-1) was 97.3 µM. For the same molecule, the GI50 (OVCAR-4) was greater than 100 µM, the LC50 (OVCAR-4) was greater than 100 µM and the TGI (OVCAR-4) was greater than 100 µM. It also gave a GI50 (OVCAR-5) of 8.31 µM, an LC50 (concentration causing 50% net cell kill) (OVCAR-5) greater than 100 µM and a TGI (OVCAR-5) greater than 100 µM. For the same molecule, the GI50 (SK-OV-3) was 5.12 µM, the TGI (SK-OV-3) was greater than 100 µM and the GI50 (RXF 393) was 2.34 µM. For the same molecule, the TGI (RXF 393) was greater than 100 µM, the CC50 (RXF 393; [3]) was greater than 100 µM and the GI50 (SN12C) was 4.68 µM. The LC50 (SN12C) was greater than 100 µM, the TGI (SN12C) was greater than 100 µM and the GI50 (TK-10) was 5.9 µM. For the same molecule, the LC50 (TK-10) was greater than 100 µM, the TGI (TK-10) was greater than 100 µM and the growth at 100 µM (MCF7) was 46%. For the same molecule, the growth at 100 µM (NCI-H460 [2]) was 24%, the GI50 (CCRF-CEM) was 3.52 µM and the TGI (CCRF-CEM) was 16.1 µM.
